Here are results for 13 compounds from PubChem BioAssay.

Structures are written as SMILES. The source made the active and inactive calls.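 Rule for the calls, unless noted: active = viability at or under a set limit in both replicates, limit being median viability minus 3 SD (cut at about 48% in these data, passing the limit was not always enough); inconclusive = at or under the limit in just one replicate; inactive = at or above the limit in both replicates.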

Experiment [1] is described as follows: reducers of endogenous Her2 protein level, primary screen, SKBR3 breast tumor cells, AlphaScreen, ATP viability (AID 461;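 active = Her2 level under about 52% in both replicate screens, with viability over 70% of control, limit read from the data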;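 for Her2 level: lower value means less Her2 protein in the cells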;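 for viability: percent of carrier control wells set as 100% viability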). To be noted: 18-24 h, measured here: SKBR3 viability, ATP luminescence, at 10 µM. In general terms: In Alpha technology, singlet oxygen from a donor bead excites a nearby acceptor bead.
Experiment [2] has as its target Receptor tyrosine-protein kinase erbB-2 (Homo sapiens) (UniProt P04626). Described as above. To be noted: 18-24 h, at 10 µM, stronger effect = lower value.
A short description of experiment [3]: SK-BR-3 cell growth inhibitors, pilot screen, 24 h, human (AID 572;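 active = viability at or below 10% of carrier control in both of two separate runs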;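 note: compound exposure lasted between 18 and 24 h rather than exactly 24 h; 100% = carrier-treated control wells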). To be noted: SK-BR-3 viability, CellTiter-Glo luminescence, at 10 µM, stronger effect = lower value. Background: In ATP-based viability assays light output follows the ATP content of the culture.
The nature of experiment [4]: HUVEC growth inhibition – cell-based, human, primary screen (AID 575;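 active = viability at or below 30% in both replicate assays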;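 note: 100% = median of untreated cell wells with 0.1% DMSO on each plate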). To be noted: HUVEC proliferation, CellTiter-Glo luminescence, 72 h; at 10 µM; stronger effect = lower value. The method, boiled down: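 Timing: 72 h treatment at 37 °C; material: HUVEC primary cells; technique: CellTiter-Glo luminescence measuring cellular ATP; controls: vehicle and MePR control wells; measure: percent of median DMSO-control luminescence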

The nature of experiment [5]: growth inhibitors of H69AR lung tumor, primary screen, human, duplicate replicates (AID 580).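 Note: 100% = mean luminescence of untreated wells and 0% = no signal.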 To be noted: H69AR lung tumor cells viability, ATP luminescence, 72 h; at 10 µM; stronger effect = lower value.
Experiment [6] in a line: reversal of MRP1-mediated doxorubicin resistance, pilot screen, H69AR cells, doxorubicin co-treatment (AID 601;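 active = viability loss from added drug above about 55%, and viability with drug at most 40%, in both replicates, limit read from the data, passing the limit was not always enough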). To be noted: CellTiter-Glo, 72 h, at 10 µM; for differential viability (reversal): stronger effect = higher value.
Experiment [7] can be described thus: 384-well plate pilot, post-Golgi transport modulator project, inhibition of yeast transport mutant growth (AID 636; in the data active = inhibition above about 31%). To be noted: absorbance 615 nm, about 18 h, stronger effect = higher value.
Experiment [8] in a line: growth suppression of yeast trafficking mutant, preliminary HTS, modulators of trafficking downstream of Golgi apparatus project, 1536-format plate, OD 615 nm (AID 637; in the data active = inhibition above about 30%). To be noted: yeast transport mutant growth, absorbance 615 nm, 18 h; stronger effect = higher value.
The mark [9] stands for this setting: H69AR cells + 2 uM doxorubicin, measured here: viability with 2 uM doxorubicin, stronger effect = lower value.
[10] abbreviates: H69AR cells, compound alone cytotoxicity.

Chain of Receptor tyrosine-protein kinase erbB-2 (Homo sapiens) (P04626 whole entry, looked up): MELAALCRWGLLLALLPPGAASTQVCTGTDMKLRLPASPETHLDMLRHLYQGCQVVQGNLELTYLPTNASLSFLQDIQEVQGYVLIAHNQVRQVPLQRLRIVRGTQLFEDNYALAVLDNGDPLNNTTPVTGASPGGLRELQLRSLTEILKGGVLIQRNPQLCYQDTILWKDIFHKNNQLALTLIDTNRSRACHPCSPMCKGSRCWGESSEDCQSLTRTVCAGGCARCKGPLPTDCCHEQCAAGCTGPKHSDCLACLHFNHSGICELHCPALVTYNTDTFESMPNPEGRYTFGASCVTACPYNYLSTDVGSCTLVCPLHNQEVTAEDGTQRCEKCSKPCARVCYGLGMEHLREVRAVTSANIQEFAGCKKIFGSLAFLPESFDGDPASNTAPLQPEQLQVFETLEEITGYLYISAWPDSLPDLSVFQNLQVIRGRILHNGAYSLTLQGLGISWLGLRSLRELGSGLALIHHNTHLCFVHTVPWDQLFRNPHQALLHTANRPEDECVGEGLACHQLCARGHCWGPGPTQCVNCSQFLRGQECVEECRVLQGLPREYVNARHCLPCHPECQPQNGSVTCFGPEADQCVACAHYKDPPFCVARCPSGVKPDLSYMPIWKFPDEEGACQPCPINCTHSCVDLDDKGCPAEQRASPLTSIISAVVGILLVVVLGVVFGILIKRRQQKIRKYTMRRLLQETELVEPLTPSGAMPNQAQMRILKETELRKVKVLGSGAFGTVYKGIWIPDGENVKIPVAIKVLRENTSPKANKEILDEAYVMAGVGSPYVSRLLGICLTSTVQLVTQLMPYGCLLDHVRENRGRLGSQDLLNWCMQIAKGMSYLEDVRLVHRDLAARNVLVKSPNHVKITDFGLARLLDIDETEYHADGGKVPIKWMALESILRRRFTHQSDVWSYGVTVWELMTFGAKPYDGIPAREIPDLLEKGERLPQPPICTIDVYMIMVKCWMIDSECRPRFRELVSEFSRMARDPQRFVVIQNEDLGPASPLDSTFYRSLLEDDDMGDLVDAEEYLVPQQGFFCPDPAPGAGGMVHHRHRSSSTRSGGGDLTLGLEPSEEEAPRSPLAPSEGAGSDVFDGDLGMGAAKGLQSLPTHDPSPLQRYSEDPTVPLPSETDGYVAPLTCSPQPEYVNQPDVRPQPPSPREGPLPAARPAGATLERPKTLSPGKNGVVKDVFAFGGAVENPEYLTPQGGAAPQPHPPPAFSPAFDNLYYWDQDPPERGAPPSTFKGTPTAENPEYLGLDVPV

The term viability denotes a read-out of living cells in per cent, often relative to untreated cells. The inhibition is the change of the read-out against control, counted positive when it falls. Consider `CC1(C)Cc2cccc(OCC(=O)O)c2O1`, for which the viability is 107% in experiment [1]; 107% (inactive) in experiment [3]; 94.5% (inactive) in experiment [4]; 95.4% (inactive) in experiment [5]; 87.8% in experiment [6] (setting [9]); 95.4% in experiment [6] (setting [10]). The Her2 level in experiment [2] was 90% (inactive). In addition, the differential viability (reversal) in experiment [6] (H69AR cells + 2 uM doxorubicin) was 7.61% (inactive). Besides, the inhibition in experiment [7] is -4.53% (inactive); in experiment [8], -3.97% (inactive).
For `CCCOc1ccc([C@@H]2C3CN(C(=O)OCC)CC=C3C(C#N)=C(N)C2(C#N)C#N)cc1OC` (stereo not given in full), the viability in experiment [1] was 88%; in experiment [3], 88% (inactive); in experiment [4], 85.2% (inactive); in experiment [5] it was 63.4% (inactive); in experiment [6] (setting [9]), 75.2%; in experiment [6] (setting [10]), 63.4%. For the same compound, in experiment [2], the Her2 level was 40% (active). The differential viability (reversal) in experiment [6] (H69AR cells + 2 uM doxorubicin) is -11.8% (inactive). Further, the inhibition was -7.03% (inactive) in experiment [7] and 0% (inactive) in experiment [8].
For the compound `CCOc1cc(S(=O)(=O)NCc2ccccn2)c(C)cc1C`, the viability in experiment [1] was 92.5%; in experiment [3], 92.5% (inactive); in experiment [4], 96.8% (inactive); in experiment [5], 100% (inactive); in experiment [6] (setting [9]), 94.1%; in experiment [6] (setting [10]), 100%. Also, the Her2 level in experiment [2] is 84.5% (inactive). For the same compound, in experiment [6] (H69AR cells + 2 uM doxorubicin), the differential viability (reversal) was 6.28% (inactive). Besides, the figures for the inhibition in experiment [7] and in experiment [8] were -5.53% (inactive) and -4.76% (inactive), respectively.
With `COc1ccc(C(NC(=O)C(C)(C)C)NC(=O)C(C)(C)C)cc1`, the viability in experiment [1] is 86%; in experiment [3], 86% (inactive); in experiment [4], 111% (inactive); in experiment [5], 91.7% (inactive); in experiment [6] (setting [9]), 85.5%; in experiment [6] (setting [10]), 91.7%. Besides, the Her2 level in experiment [2] is 99.5% (inactive). Further, the differential viability (reversal) in experiment [6] (H69AR cells + 2 uM doxorubicin) was 6.21% (inactive). For the same compound, the inhibition in experiment [7] was -5.32% (inactive); in experiment [8], -0.32% (inactive).
On to `O=C(c1ccccc1)c1coc2ccc(O)c(CN3CCOCC3)c12`, for which the viability is 78.5% in experiment [1]; 78.5% (inactive) in experiment [3]; 115% (inactive) in experiment [4]; 88.5% (inactive) in experiment [5]; 97.8% in experiment [6] (setting [9]); 88.5% in experiment [6] (setting [10]). Besides, the Her2 level in experiment [2] was 75.5% (inactive). Moreover, the differential viability (reversal) in experiment [6] (H69AR cells + 2 uM doxorubicin) is -9.25% (inactive). The figures for the inhibition in experiment [7] and in experiment [8] were -3.42% (inactive) and 5.9% (inactive), respectively.
On to `COC(=O)c1sc(N)c(C(=O)OC)c1CSc1nc2sc3c(c2c(=O)n1C)CCC3`, for which the viability in experiment [1] was 88%; in experiment [3], 88% (inactive); in experiment [4] it was 81.5% (inactive); in experiment [5], 62.3% (inactive); in experiment [6] (setting [9]), 53.5%; in experiment [6] (setting [10]), 62.3%. The Her2 level in experiment [2] was 103% (inactive). In addition, in experiment [6] (H69AR cells + 2 uM doxorubicin), the differential viability (reversal) is 8.74% (inactive). Also, the inhibition in experiment [7] was -2.84% (inactive); in experiment [8], 2.62% (inactive).
With `Cn1c(=O)c2c([nH]c(=O)n2C)n(C)c1=O`, the viability in experiment [1] is 104%; in experiment [3] it was 104% (inactive); in experiment [4], 88.7% (inactive); in experiment [5], 90.2% (inactive); in experiment [6] (setting [9]), 95.3%; in experiment [6] (setting [10]), 90.2%. Moreover, in experiment [2], the Her2 level is 84.5% (inactive). Further, the differential viability (reversal) in experiment [6] (H69AR cells + 2 uM doxorubicin) was -5.03% (inactive). Also, the figures for the inhibition in experiment [7] and in experiment [8] were -2.21% (inactive) and 7.21% (inactive), respectively.
With `O=C1Nc2ccccc2OC1CC(=O)N1CCCC1` (stereo not given), the viability in experiment [1] is 88.5%; in experiment [3], 88.5% (inactive); in experiment [4], 94.7% (inactive); in experiment [5], 102% (inactive); in experiment [6] (setting [9]) it was 90.5%; in experiment [6] (setting [10]), 102%. Also, in experiment [2], the Her2 level was 91.5% (inactive). In experiment [6] (H69AR cells + 2 uM doxorubicin), the differential viability (reversal) was 11.9% (inactive). The inhibition in experiment [7] is -2.53% (inactive); in experiment [8], 0.66% (inactive).
On to `Cc1ccc(N2CCN(C(=S)c3ccc(N(C)C)cc3)CC2)cc1`, for which the viability is 89.5% in experiment [1]; 89.5% (inactive) in experiment [3]; 91.8% (inactive) in experiment [4]; 82.6% (inactive) in experiment [5]; 92.4% in experiment [6] (setting [9]); 82.6% in experiment [6] (setting [10]). The Her2 level in experiment [2] was 82.5% (inactive). Besides, the differential viability (reversal) in experiment [6] (H69AR cells + 2 uM doxorubicin) was -9.83% (inactive). Also, the inhibition in experiment [7] was -3.92% (inactive); in experiment [8], -6.19% (inactive).
For the compound `COc1cccc(-n2c(C)nc3c(cnn3-c3ccc(C)cc3)c2=O)c1`, the viability in experiment [1] was 86%; in experiment [3], 86% (inactive); in experiment [4] it was 79.6% (inactive); in experiment [5] it was 90.4% (inactive); in experiment [6] (setting [9]), 102%; in experiment [6] (setting [10]) it was 90.4%. The Her2 level in experiment [2] is 102% (inactive). The differential viability (reversal) in experiment [6] (H69AR cells + 2 uM doxorubicin) was -12% (inactive). Moreover, the inhibition was 0.66% (inactive) in experiment [7] and -10.5% (inactive) in experiment [8].
On to `O=S1(=O)CCC(NS(=O)(=O)/C=C/c2ccccc2)C1` (stereo not given), for which the viability is 110% in experiment [1]; 110% (inactive) in experiment [3]; 93.4% (inactive) in experiment [4]; 99.2% (inactive) in experiment [5]; 90.1% in experiment [6] (setting [9]); 99.2% in experiment [6] (setting [10]). Moreover, in experiment [2], the Her2 level was 104% (inactive). Also, the differential viability (reversal) in experiment [6] (H69AR cells + 2 uM doxorubicin) is 9.1% (inactive). Besides, the inhibition in experiment [7] is -6.22% (inactive); in experiment [8], -3.11% (inactive).
On to `Cc1cc2c(cc(C(=O)NCc3cccnc3)n2Cc2ccc(Cl)cc2)o1`, for which the viability in experiment [1] was 92%; in experiment [3], 92% (inactive); in experiment [4], 103% (inactive); in experiment [5], 98.2% (inactive); in experiment [6] (setting [9]) it was 98.5%; in experiment [6] (setting [10]) it was 98.2%. Moreover, the Her2 level in experiment [2] was 68.5% (inactive). The differential viability (reversal) in experiment [6] (H69AR cells + 2 uM doxorubicin) is -0.245% (inactive). In addition, the inhibition in experiment [7] is -1.45% (inactive); in experiment [8] it was -3.33% (inactive).
As for `CCN(C(=O)CCc1nc(-c2ccccc2F)no1)c1cc(OC)ccc1OC`, the viability was 87.5% in experiment [1]; 87.5% (inactive) in experiment [3]; 68.1% (inactive) in experiment [4]; 92.4% (inactive) in experiment [5]; 94.8% in experiment [6] (setting [9]); 92.4% in experiment [6] (setting [10]). In addition, the Her2 level in experiment [2] is 130% (inactive). For the same compound, the differential viability (reversal) in experiment [6] (H69AR cells + 2 uM doxorubicin) is -2.4% (inactive). In addition, the figures for the inhibition in experiment [7] and in experiment [8] were 1.71% (inactive) and 0.33% (inactive), respectively.
